≈ marks a conversion by molar mass, not a printed value.
What was measured:
Pseudomonas aeruginosa [1] = assay: Antibacterial activity against Pseudomonas aeruginosa ATCC 27853 assessed as growth inhibition after 20 hrs by microdilution method; format: functional; conditions: ATCC 27853, 20 h
Method in brief: (§1)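 Broth microdilution per CLSI in cation-adjusted Mueller-Hinton broth, using serial 2-fold compound dilutions. Each strain was inoculated at 5 × 10⁴ CFU per well in 0.1 mL. Plates were incubated at 35 °C for 20 h, and the MIC was then scored.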

Pseudomonas aeruginosa [2] = assay: Antibacterial activity against Pseudomonas aeruginosa PAO1 assessed as growth inhibition after 20 hrs by microdilution method; format: functional; conditions: PAO1, 20 h; method in brief: as §1
[3] = Metabolic stability in rat liver microsomes assessed as compound remaining at 2 uM after 30 mins incubation by LC-MS/MS analysis
Pseudomonas aeruginosa [4] = assay: Antibacterial activity against clinical isolate Pseudomonas aeruginosa SR27156 assessed as growth inhibition after 20 hrs by microdilution method; format: functional; conditions: SR27156, 20 h; method in brief: as §1
HepG2 = assay: Cytotoxicity against human HepG2 cells; format: functional, cell-based
[5] = Inhibition of Staphylococcus aureus MraY by fluorescence assay
Method in brief: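 Purified S. aureus MraY was given UDP-MurNAc-dansylpentapeptide as substrate. Formation of dansylated lipid I was followed by fluorescence enhancement (excitation 355 nm, emission 535 nm).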

[6] = Metabolic stability in human liver microsomes assessed as compound remaining at 2 uM after 30 mins incubation by LC-MS/MS analysis
Pseudomonas aeruginosa [7] = assay: Antibacterial activity against Pseudomonas aeruginosa YY165 deltamexB mutant assessed as growth inhibition after 20 hrs by microdilution method; format: functional; conditions: YY165, 20 h
Method in brief: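 Broth microdilution per CLSI in cation-adjusted Mueller–Hinton broth; serial 2-fold compound dilutions inoculated with 5 × 10⁴ CFU per well (0.1 mL), incubated 35 °C for 20 h, then MIC scored. Strain YY165 is a MexB deletion mutant lacking the inner-membrane transporter of the MexAB-OprM efflux system.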

Pseudomonas aeruginosa [8] = assay: Antibacterial activity against Pseudomonas aeruginosa ATCC 25619 assessed as growth inhibition after 20 hrs by microdilution method; format: functional; conditions: ATCC 25619, 20 h; method in brief: as §1

Row | Compound | MIC (Pseudomonas aeruginosa [1]) [µg/mL] | MIC (Pseudomonas aeruginosa [2]) [µg/mL] | remaining at 0.5 h, 2 µM [3] [%] | MIC (Pseudomonas aeruginosa [4]) [µg/mL] | IC50 (HepG2) [µg/mL] | IC50 [5] [nM] | remaining at 0.5 h, 2 µM [6] [%] | MIC (Pseudomonas aeruginosa [7]) [µg/mL] | MIC (Pseudomonas aeruginosa [8]) [µg/mL]
1 | CCCCCCCCCCCCCCCCC(=O)N[C@@H](CCCNC(=N)N)C(=O)NCCCN[C@H](C(=O)NCCCCNC(=N)N)[C@H](O[C@@H]1O[C@H](CN)[C@@H](O)[C@H]1O)[C@H]1O[C@@H](n2ccc(=O)[nH]c2=O)[C@H](O)[C@@H]1O | 8 (≈ 7.8 µM) | 4 (≈ 3.9 µM) | 69.8 | 8 (≈ 7.8 µM) | 34 (≈ 33.1 µM) | 0.6 | 86.9 | 4 (≈ 3.9 µM) | 8 (≈ 7.8 µM)
2 | CCCCCCCCCCCCCCC[C@H](NC(=O)c1ccccc1)C(=O)NCCCN[C@H](C(=O)O)[C@H](O[C@@H]1O[C@H](CN)[C@@H](O)[C@H]1O)[C@H]1O[C@@H](n2ccc(=O)[nH]c2=O)[C@H](O)[C@@H]1O | > 64 | > 64 |  | > 64 |  | 29.6 |  | > 64 | > 64
3 | CCCCCCCCCCCCCCC[C@H](NC(=O)c1ccncc1)C(=O)NCCCN[C@H](C(=O)O)[C@H](O[C@@H]1O[C@H](CN)[C@@H](O)[C@H]1O)[C@H]1O[C@@H](n2ccc(=O)[nH]c2=O)[C@H](O)[C@@H]1O | > 64 | > 64 |  | > 64 |  | 8.1 |  | > 64 | 64 (≈ 72.9 µM)
4 | CCCCCCCCCCCCCCCCC(=O)N[C@@H](CCCNC(=N)N)C(=O)NCCCN[C@H](C(=O)O)[C@H](O[C@@H]1O[C@H](CN)[C@@H](O)[C@H]1O)[C@H]1O[C@@H](n2ccc(=O)[nH]c2=O)[C@H](O)[C@@H]1O | 32 (≈ 35 µM) | 16 (≈ 17.5 µM) | 81.1 | 16 (≈ 17.5 µM) |  | 1.6 | 89.5 | 8 (≈ 8.75 µM) | 16 (≈ 17.5 µM)
5 | CCCCCCCCC(=O)NCCCCCC(=O)NCCCN[C@H](C(=O)O)[C@H](O[C@@H]1O[C@H](CN)[C@@H](O)[C@H]1O)[C@H]1O[C@@H](n2ccc(=O)[nH]c2=O)[C@H](O)[C@@H]1O | > 64 | > 64 |  | > 64 |  | 97.3 |  | > 64 | > 64

From ChEMBL document CHEMBL3286247, “Expansion of Antibacterial Spectrum of Muraymycins toward Pseudomonas aeruginosa” (ACS Med Chem Lett, 2014)
